Data published in ChEMBL document CHEMBL3588757, “Structure-based design, synthesis and biological testing of piperazine-linked bis-epipodophyllotoxin etoposide analogs” (Bioorg Med Chem, 2015).

Assays:
Assay type in all cases: functional
OVCAR-4 = test: Cytotoxicity against human OVCAR4 cells assessed as cell growth at 0.5 uM by SRB assay; conditions: read-out: Activity
UACC-62 [1] = test: Cytotoxicity against human UACC62 cells assessed as cell growth at 5 uM by SRB assay; conditions: read-out: Activity
HCC 2998 = test: Cytotoxicity against human HCC2998 cells assessed as cell growth at 0.5 uM by SRB assay; conditions: read-out: Activity
How it was run: (§1)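 Measured in the NCI-60 human tumour cell line panel using five-dose testing. Growth was recorded at each dose for each cell line, and a GI50 was derived for each line.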

HOP-92 = test: Cytotoxicity against human HOP92 cells assessed as cell growth at 0.5 uM by SRB assay; conditions: read-out: Activity; how it was run: as §1
T47D = test: Cytotoxicity against human T47D cells by SRB assay
How it was run: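 NCI-60 panel screen; 5-dose testing giving GI50 per cell line, plus a single 10 µM one-dose test. Method details not given beyond the NCI screen.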

SNB-19 = test: Cytotoxicity against human SNB19 cells assessed as cell growth at 50 uM by SRB assay; conditions: read-out: Activity
MDA-MB-468 [2] = test: Cytotoxicity against human MDA-MB-468 cells assessed as cell growth at 0.5 uM by SRB assay; conditions: read-out: Activity
SK-OV-3 = test: Cytotoxicity against human SKOV3 cells assessed as cell growth at 0.005 uM by SRB assay; conditions: read-out: Activity
SR [3] = test: Cytotoxicity against human SR cells assessed as cell growth at 5 uM by SRB assay; conditions: read-out: Activity
SR [4] = test: Cytotoxicity against human SR cells assessed as cell growth at 0.005 uM by SRB assay; conditions: read-out: Activity
DU-145 [5] = test: Cytotoxicity against human DU145 cells by SRB assay; how it was run: as §1
PC-3 [6] = test: Cytotoxicity against human PC3 cells assessed as cell growth at 0.5 uM by SRB assay; conditions: read-out: Activity
MDA-MB-435 = test: Cytotoxicity against human MDA-MB-435 cells assessed as cell growth at 0.005 uM by SRB assay; conditions: read-out: Activity
NCI-H522 = test: Cytotoxicity against human NCI-H522 cells assessed as cell growth at 0.005 uM by SRB assay; conditions: read-out: Activity
RXF 393 [7] = test: Cytotoxicity against human RXF393 cells assessed as cell growth at 0.005 uM by SRB assay; conditions: read-out: Activity
SNB-75 [8] = test: Cytotoxicity against human SNB75 cells assessed as cell growth at 0.05 uM by SRB assay; conditions: read-out: Activity
MDA-MB-231 = test: Cytotoxicity against human MDA-MB-231/ATCC cells assessed as cell growth at 0.005 uM by SRB assay; conditions: read-out: Activity
RXF 393 [9] = test: Cytotoxicity against human RXF393 cells assessed as cell growth at 0.5 uM by SRB assay; conditions: read-out: Activity
DU-145 [10] = test: Cytotoxicity against human DU145 cells assessed as cell growth at 50 uM by SRB assay; conditions: read-out: Activity; how it was run: as §1
HOP-62 = test: Cytotoxicity against human HOP62 cells assessed as cell growth at 5 uM by SRB assay; conditions: read-out: Activity; how it was run: as §1
SR [11] = test: Cytotoxicity against human SR cells assessed as cell growth at 0.05 uM by SRB assay; conditions: read-out: Activity
MDA-MB-468 [12] = test: Cytotoxicity against human MDA-MB-468 cells assessed as cell growth at 0.005 uM by SRB assay; conditions: read-out: Activity
HCT-15 [13] = test: Cytotoxicity against human HCT15 cells by SRB assay; how it was run: as §1
TK-10 = test: Cytotoxicity against human TK10 cells assessed as cell growth at 5 uM by SRB assay; conditions: read-out: Activity
HCT-116 = test: Cytotoxicity against human HCT116 cells assessed as cell growth at 5 uM by SRB assay; conditions: read-out: Activity; how it was run: as §1
HL-60(TB) [14] = test: Cytotoxicity against human HL-60(TB) cells assessed as cell growth at 5 uM by SRB assay; conditions: read-out: Activity; how it was run: as §1
SK-MEL-5 = test: Cytotoxicity against human SK-MEL-5 cells assessed as cell growth at 5 uM by SRB assay; conditions: read-out: Activity
PC-3 [15] = test: Cytotoxicity against human PC3 cells assessed as cell growth at 0.05 uM by SRB assay; conditions: read-out: Activity
ACHN = test: Cytotoxicity against human ACHN cells assessed as cell growth at 50 uM by SRB assay; conditions: read-out: Activity
786-0 = test: Cytotoxicity against human 786-0 cells assessed as cell growth at 0.5 uM by SRB assay; conditions: read-out: Activity
BT-549 = test: Cytotoxicity against human BT549 cells assessed as cell growth at 0.005 uM by SRB assay; conditions: read-out: Activity
A549 = test: Cytotoxicity against human A549/ATCC cells assessed as cell growth at 0.05 uM by SRB assay; conditions: read-out: Activity
SF-295 = test: Cytotoxicity against human SF295 cells assessed as cell growth at 0.05 uM by SRB assay; conditions: read-out: Activity
A498 = test: Cytotoxicity against human A498 cells assessed as cell growth at 5 uM by SRB assay; conditions: read-out: Activity
UACC-62 [16] = test: Cytotoxicity against human UACC62 cells assessed as cell growth at 50 uM by SRB assay; conditions: read-out: Activity
HL-60(TB) [17] = test: Cytotoxicity against human HL-60(TB) cells by SRB assay; how it was run: as §1
UO-31 = test: Cytotoxicity against human UO31 cells assessed as cell growth at 0.05 uM by SRB assay; conditions: read-out: Activity
U-251 = test: Cytotoxicity against human U251 cells assessed as cell growth at 0.05 uM by SRB assay; conditions: read-out: Activity
LOX IMVI [18] = test: Cytotoxicity against human LOXIMVI cells assessed as cell growth at 5 uM by SRB assay; conditions: read-out: Activity
HCT-15 [19] = test: Cytotoxicity against human HCT15 cells assessed as cell growth at 5 uM by SRB assay; conditions: read-out: Activity; how it was run: as §1
IGROV-1 = test: Cytotoxicity against human IGROV1 cells assessed as cell growth at 5 uM by SRB assay; conditions: read-out: Activity
CCRF-CEM = test: Cytotoxicity against human CCRF-CEM cells by SRB assay
SNB-75 [20] = test: Cytotoxicity against human SNB75 cells assessed as cell growth at 5 uM by SRB assay; conditions: read-out: Activity
LOX IMVI [21] = test: Cytotoxicity against human LOXIMVI cells assessed as cell growth at 0.05 uM by SRB assay; conditions: read-out: Activity
NCI-H460 = test: Cytotoxicity against human NCI-H460 cells assessed as cell growth at 5 uM by SRB assay; conditions: read-out: Activity
[22] = read-out: LC50 (the source's name)
[23] = read-out: pLC50 (the source's name) (converted)

## COc1cc([C@@H]2c3cc4c(cc3[C@@H](NC(=O)CN3CCN(CCCCCCN5CCN(CC(=O)N[C@@H]6c7cc8c(cc7[C@@H](c7cc(OC)c(O)c(OC)c7)[C@H]7C(=O)OC[C@@H]76)OCO8)CC5)CC3)[C@H]3COC(=O)[C@H]23)OCO4)cc(OC)c1O
OVCAR-4
  growth at 0.5 µM: 90%
UACC-62 [1]
  growth at 5 µM: 29%
HCC 2998
  growth at 0.5 µM: 82%
HOP-92
  growth at 0.5 µM: 69%
T47D; read-out: GI50
  GI50: 2.01 µM
T47D; [22]
  CC50: > 50 µM
T47D; read-out: TGI
  TGI: > 50 µM
T47D; read-out: pGI50 (converted)
  GI50: 2 µM
T47D; [23]
  CC50: > 50.1 µM
T47D; read-out: pTGI (converted)
  TGI: > 50.1 µM
SNB-19
  growth at 50 µM: 11%
MDA-MB-468 [2]
  growth at 0.5 µM: 83%
SK-OV-3
  growth at 0.005 µM: 104%
SR [3]
  growth at 5 µM: 6%
SR [4]
  growth at 0.005 µM: 90%
DU-145 [5]; read-out: GI50
  GI50: 1.66 µM
DU-145 [5]; [22]
  CC50: > 50 µM
DU-145 [5]; read-out: TGI
  TGI: > 50 µM
DU-145 [5]; read-out: pGI50 (converted)
  GI50: 1.66 µM
DU-145 [5]; [23]
  CC50: > 50.1 µM
DU-145 [5]; read-out: pTGI (converted)
  TGI: > 50.1 µM
PC-3 [6]
  growth at 0.5 µM: 80%
MDA-MB-435
  growth at 0.005 µM: 91%
NCI-H522
  growth at 0.005 µM: 99%
RXF 393 [7]
  growth at 0.005 µM: 99%
SNB-75 [8]
  growth at 0.05 µM: 77%
MDA-MB-231
  growth at 0.005 µM: 103%
RXF 393 [9]
  growth at 0.5 µM: 91%
DU-145 [10]
  growth at 50 µM: 7%
HOP-62
  growth at 5 µM: 42%
SR [11]
  growth at 0.05 µM: 64%
MDA-MB-468 [12]
  growth at 0.005 µM: 91%
HCT-15 [13]; read-out: GI50
  GI50: > 50 µM
HCT-15 [13]; [22]
  CC50: > 50 µM
HCT-15 [13]; read-out: TGI
  TGI: > 50 µM
HCT-15 [13]; read-out: pGI50 (converted)
  GI50: > 50.1 µM
HCT-15 [13]; [23]
  CC50: > 50.1 µM
HCT-15 [13]; read-out: pTGI (converted)
  TGI: > 50.1 µM
TK-10
  growth at 5 µM: 85%
HCT-116
  growth at 5 µM: 40%
HL-60(TB) [14]
  growth at 5 µM: 6%
SK-MEL-5
  growth at 5 µM: 57%
PC-3 [15]
  growth at 0.05 µM: 90%
ACHN
  growth at 50 µM: 37%
786-0
  growth at 0.5 µM: 82%
BT-549
  growth at 0.005 µM: 86%
A549
  growth at 0.05 µM: 89%
SF-295
  growth at 0.05 µM: 93%
A498
  growth at 5 µM: 54%
UACC-62 [16]
  growth at 50 µM: -5%
HL-60(TB) [17]; read-out: GI50
  GI50: 0.772 µM
HL-60(TB) [17]; [22]
  CC50: > 50 µM
HL-60(TB) [17]; read-out: TGI
  TGI: 33.8 µM
HL-60(TB) [17]; read-out: pGI50 (converted)
  GI50: 0.776 µM
HL-60(TB) [17]; [23]
  CC50: > 50.1 µM
HL-60(TB) [17]; read-out: pTGI (converted)
  TGI: 33.9 µM
UO-31
  growth at 0.05 µM: 97%
U-251
  growth at 0.05 µM: 101%
LOX IMVI [18]
  growth at 5 µM: 23%
HCT-15 [19]
  growth at 5 µM: 82%
IGROV-1
  growth at 5 µM: 74%
CCRF-CEM; read-out: GI50
  GI50: 0.253 µM
CCRF-CEM; [22]
  CC50: > 50 µM
CCRF-CEM; read-out: TGI
  TGI: > 50 µM
CCRF-CEM; read-out: pGI50 (converted)
  GI50: 0.251 µM
CCRF-CEM; [23]
  CC50: > 50.1 µM
CCRF-CEM; read-out: pTGI
  TGI: > 50.1 µM
SNB-75 [20]
  growth at 5 µM: 22%
LOX IMVI [21]
  growth at 0.05 µM: 88%
NCI-H460
  growth at 5 µM: 11%
